The target in one experiment is Histone deacetylase 2 (Homo sapiens, UniProt Q92769). The experiment can be described thus: Inhibition of full length recombinant human C-terminal His-tagged HDAC2 expressed in baculovirus infected sf9 cells using Boc-Lys-(Ac)-AMC as substrate preincubated for 15 mins followed by substrate addition measured after 60 mins by fluorescence assay.
A further experiment concerns the target T1, Histone deacetylase 8 (Homo sapiens, UniProt Q9BY41).
T1 sequence (Q9BY41 whole entry): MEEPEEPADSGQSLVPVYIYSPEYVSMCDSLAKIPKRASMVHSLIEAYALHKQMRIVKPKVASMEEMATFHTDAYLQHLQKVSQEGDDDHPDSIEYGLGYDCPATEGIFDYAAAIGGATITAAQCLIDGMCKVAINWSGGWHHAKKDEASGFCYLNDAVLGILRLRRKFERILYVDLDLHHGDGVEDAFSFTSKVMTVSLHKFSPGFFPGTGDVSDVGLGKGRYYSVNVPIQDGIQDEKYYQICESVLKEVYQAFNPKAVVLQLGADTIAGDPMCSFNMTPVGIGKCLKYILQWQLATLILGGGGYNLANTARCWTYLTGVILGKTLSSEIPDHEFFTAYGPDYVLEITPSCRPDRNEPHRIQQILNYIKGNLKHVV
Put plainly: Inhibition of full length recombinant human C-terminal His-tagged HDAC8 expressed in baculovirus infected sf9 cells using Boc-Lys-(TFA)-AMC as substrate preincubated for 15 mins followed by substrate addition measured after 60 mins by fluorescence assay.

For another experiment, the target named is Histone deacetylase. Put plainly: Inhibition of HDAC in human HeLa nuclear extract using Boc-Lys-(Ac)-AMC as substrate preincubated for 15 mins followed by substrate addition measured after 60 mins by fluorescence assay. The experiment is classed as protein assay.
A further experiment has as its target Histone deacetylase 1 (Homo sapiens, UniProt Q13547). Put plainly: Inhibition of full length recombinant human C-terminal FLAG/His-tagged HDAC1 expressed in baculovirus infected sf9 cells using Boc-Lys-(Ac)-AMC as substrate preincubated for 15 mins followed by substrate addition measured after 60 mins by fluorescence assay.
The target of experiment [1] is Histone deacetylase 3/Nuclear receptor corepressor 2 (HDAC3/NCoR2) (Homo sapiens, UniProt O15379). The experiment can be described thus: Inhibition of full length recombinant human C-terminal His-tagged HDAC3/N-terminal GST-tagged NCOR2 (395 to 489 residues) expressed in baculovirus infected sf9 cells using Boc-Lys-(Ac)-AMC as substrate preincubated for 15 mins followed by substrate addition measured after 60 mins by fluorescence assay.

Experiment [2] concerns HepG2. Put plainly: Potency index, ratio of vorinostat GI50 to compound GI50 for human HepG2 cells. The experiment is classed as functional.
Experiment [3] relates to HepG2. Put plainly: Antiproliferative activity against human HepG2 cells after 96 hrs by MTT assay. The experiment is classed as functional. The settings on record: Homo sapiens, HepG2, 96 h. The gist of the method: (§1)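 Cells from Shanghai Cell Bank; A549 grown in high-glucose DMEM and HepG2 in MEM, both with 10% FBS plus penicillin/streptomycin, at 37°C in 5% CO₂. Seeded at 1.5-3.5×10⁴ cells/well for 24 h, then given graded compound concentrations for 96 h. MTT solution (2 mg/mL) added for 4 h, formazan dissolved in DMSO, A570 read. Growth expressed as treated/untreated cell number ratio.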

The next experiment deals with A549. Put plainly: Antiproliferative activity against human A549 cells after 96 hrs by MTT assay. The experiment is classed as functional. The settings on record: Homo sapiens, A549, 96 h. The gist of the method:
as §1

Experiment [4] concerns the target T2, Protein deacetylase HDAC6 (Homo sapiens, UniProt Q9UBN7).
T2 sequence (Q9UBN7 whole entry): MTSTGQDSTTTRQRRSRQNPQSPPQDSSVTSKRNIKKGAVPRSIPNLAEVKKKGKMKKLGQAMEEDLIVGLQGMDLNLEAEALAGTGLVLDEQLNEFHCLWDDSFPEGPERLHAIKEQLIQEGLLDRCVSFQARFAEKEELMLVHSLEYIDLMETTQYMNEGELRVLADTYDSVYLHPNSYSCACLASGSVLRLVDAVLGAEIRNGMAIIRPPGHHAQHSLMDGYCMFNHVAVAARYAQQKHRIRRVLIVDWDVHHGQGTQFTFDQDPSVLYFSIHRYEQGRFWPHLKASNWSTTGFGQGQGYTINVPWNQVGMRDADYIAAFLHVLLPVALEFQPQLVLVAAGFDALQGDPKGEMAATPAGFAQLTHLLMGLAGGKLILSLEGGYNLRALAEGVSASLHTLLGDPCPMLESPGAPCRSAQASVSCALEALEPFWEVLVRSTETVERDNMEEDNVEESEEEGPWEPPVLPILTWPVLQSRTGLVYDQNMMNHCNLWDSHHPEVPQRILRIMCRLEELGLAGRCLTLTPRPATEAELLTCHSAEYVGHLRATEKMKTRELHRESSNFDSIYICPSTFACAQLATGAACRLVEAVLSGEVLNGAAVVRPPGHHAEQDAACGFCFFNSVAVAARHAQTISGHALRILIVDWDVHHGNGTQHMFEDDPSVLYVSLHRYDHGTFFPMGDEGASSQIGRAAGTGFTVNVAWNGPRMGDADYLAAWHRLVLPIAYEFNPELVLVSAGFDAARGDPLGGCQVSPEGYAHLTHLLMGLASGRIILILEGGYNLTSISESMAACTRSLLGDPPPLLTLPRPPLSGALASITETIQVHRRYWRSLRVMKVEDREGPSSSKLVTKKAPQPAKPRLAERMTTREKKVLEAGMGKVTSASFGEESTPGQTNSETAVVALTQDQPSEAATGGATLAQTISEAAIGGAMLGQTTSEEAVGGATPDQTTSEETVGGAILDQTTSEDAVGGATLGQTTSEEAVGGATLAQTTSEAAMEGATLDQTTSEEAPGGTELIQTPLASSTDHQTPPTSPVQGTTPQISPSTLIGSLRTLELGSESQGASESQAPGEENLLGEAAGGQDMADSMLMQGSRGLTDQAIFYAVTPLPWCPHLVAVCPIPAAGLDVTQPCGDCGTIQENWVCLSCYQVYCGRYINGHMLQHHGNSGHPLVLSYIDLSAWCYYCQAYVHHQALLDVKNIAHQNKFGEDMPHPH
Put plainly: Inhibition of full length recombinant human N-terminal GST-tagged HDAC6 expressed in baculovirus infected sf9 cells using Boc-Lys-(Ac)-AMC as substrate preincubated for 15 mins followed by substrate addition measured after 60 mins by fluorescence assay.

Where only a bound is given, the exact number is not on record here.

Chain of Histone deacetylase 3/Nuclear receptor corepressor 2 (HDAC3/NCoR2) (O15379 whole entry, the tested form may be a part): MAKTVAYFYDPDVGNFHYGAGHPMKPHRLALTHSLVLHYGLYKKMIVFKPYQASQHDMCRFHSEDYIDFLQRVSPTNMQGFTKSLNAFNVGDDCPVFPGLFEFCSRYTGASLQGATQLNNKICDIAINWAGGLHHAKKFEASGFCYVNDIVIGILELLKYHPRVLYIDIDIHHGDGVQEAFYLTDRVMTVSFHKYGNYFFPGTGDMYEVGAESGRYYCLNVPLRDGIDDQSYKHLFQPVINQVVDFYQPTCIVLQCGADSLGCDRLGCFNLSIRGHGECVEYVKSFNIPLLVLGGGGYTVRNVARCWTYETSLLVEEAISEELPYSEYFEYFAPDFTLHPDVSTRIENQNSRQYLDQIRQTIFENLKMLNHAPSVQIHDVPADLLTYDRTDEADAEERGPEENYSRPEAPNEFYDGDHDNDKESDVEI
Chain of Histone deacetylase 3/Nuclear receptor corepressor 2 (HDAC3/NCoR2) (Q9Y618 whole entry, further chain, the tested form may be a part): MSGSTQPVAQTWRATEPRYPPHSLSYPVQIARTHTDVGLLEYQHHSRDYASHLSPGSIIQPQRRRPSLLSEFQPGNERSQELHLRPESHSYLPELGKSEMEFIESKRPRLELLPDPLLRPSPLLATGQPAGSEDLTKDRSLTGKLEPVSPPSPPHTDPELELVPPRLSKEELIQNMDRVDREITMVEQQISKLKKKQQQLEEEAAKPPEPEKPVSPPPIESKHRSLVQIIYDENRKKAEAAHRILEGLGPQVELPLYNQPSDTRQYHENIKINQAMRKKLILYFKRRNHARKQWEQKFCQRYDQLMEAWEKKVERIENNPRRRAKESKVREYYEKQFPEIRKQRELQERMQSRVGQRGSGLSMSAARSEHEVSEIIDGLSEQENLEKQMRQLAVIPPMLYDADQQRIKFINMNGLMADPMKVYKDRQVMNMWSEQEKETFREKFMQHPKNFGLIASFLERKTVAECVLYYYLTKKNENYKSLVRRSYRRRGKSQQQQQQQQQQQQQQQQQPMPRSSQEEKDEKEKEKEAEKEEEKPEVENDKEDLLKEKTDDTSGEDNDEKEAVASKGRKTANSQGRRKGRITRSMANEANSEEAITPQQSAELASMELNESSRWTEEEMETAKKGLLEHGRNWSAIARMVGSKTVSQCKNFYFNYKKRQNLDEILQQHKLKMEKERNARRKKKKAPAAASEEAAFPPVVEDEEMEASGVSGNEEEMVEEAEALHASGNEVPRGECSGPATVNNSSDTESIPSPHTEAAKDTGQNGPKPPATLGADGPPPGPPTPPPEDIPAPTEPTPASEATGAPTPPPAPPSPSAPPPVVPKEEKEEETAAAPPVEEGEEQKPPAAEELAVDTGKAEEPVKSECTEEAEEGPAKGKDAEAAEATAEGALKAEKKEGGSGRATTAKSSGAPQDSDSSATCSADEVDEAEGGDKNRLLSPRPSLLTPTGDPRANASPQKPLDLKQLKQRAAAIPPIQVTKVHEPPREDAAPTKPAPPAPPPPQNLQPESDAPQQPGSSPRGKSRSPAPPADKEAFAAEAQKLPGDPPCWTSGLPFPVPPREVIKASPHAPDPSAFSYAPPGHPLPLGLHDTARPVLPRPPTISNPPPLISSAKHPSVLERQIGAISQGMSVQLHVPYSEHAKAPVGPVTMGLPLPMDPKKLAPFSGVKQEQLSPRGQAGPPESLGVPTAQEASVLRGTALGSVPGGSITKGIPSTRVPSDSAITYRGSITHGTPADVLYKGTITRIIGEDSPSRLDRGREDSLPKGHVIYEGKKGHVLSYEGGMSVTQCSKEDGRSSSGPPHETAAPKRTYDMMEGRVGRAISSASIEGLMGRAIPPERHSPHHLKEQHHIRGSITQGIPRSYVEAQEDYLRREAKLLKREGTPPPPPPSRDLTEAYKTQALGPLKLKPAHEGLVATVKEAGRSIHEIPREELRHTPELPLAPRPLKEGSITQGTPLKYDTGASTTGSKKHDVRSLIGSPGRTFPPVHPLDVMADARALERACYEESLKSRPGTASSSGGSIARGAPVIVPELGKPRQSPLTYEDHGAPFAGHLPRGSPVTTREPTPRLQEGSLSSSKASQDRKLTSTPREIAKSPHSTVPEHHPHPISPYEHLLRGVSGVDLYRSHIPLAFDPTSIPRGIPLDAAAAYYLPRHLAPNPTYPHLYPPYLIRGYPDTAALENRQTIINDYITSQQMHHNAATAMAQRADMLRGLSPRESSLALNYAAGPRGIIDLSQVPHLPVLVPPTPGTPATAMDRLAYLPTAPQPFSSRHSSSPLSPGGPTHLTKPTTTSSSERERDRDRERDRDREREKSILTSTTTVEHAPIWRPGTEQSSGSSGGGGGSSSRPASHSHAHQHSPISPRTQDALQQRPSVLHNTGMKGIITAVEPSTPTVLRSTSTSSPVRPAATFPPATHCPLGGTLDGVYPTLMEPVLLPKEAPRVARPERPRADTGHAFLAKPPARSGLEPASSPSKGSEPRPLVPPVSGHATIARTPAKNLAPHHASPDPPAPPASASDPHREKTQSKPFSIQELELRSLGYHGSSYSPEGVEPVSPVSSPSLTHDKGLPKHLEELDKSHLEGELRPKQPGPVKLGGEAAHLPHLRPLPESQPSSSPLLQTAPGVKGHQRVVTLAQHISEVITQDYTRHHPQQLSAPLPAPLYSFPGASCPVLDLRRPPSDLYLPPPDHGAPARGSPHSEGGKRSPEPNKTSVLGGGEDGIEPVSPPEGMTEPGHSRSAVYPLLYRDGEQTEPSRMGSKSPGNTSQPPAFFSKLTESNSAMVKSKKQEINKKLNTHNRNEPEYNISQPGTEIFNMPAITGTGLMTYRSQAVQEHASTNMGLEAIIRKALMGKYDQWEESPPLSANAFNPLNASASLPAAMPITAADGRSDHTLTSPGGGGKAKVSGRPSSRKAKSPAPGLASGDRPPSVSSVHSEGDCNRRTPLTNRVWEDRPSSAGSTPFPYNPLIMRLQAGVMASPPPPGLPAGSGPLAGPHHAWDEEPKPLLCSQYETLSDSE
Chain of Histone deacetylase 1 (Q13547 whole entry, the tested form may be a part): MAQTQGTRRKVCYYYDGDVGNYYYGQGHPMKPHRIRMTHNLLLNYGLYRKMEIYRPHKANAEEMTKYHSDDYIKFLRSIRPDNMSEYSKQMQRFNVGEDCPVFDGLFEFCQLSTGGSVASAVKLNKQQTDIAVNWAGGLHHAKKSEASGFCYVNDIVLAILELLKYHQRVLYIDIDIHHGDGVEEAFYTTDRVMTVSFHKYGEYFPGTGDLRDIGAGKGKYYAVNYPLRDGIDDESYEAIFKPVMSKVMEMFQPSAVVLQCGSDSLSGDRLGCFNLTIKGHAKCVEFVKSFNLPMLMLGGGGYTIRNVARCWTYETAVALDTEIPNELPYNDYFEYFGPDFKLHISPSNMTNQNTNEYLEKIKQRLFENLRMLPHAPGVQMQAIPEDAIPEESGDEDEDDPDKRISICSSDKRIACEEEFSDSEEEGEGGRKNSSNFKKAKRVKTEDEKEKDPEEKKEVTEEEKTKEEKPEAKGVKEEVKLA
Chain of Histone deacetylase 2 (Q92769 whole entry): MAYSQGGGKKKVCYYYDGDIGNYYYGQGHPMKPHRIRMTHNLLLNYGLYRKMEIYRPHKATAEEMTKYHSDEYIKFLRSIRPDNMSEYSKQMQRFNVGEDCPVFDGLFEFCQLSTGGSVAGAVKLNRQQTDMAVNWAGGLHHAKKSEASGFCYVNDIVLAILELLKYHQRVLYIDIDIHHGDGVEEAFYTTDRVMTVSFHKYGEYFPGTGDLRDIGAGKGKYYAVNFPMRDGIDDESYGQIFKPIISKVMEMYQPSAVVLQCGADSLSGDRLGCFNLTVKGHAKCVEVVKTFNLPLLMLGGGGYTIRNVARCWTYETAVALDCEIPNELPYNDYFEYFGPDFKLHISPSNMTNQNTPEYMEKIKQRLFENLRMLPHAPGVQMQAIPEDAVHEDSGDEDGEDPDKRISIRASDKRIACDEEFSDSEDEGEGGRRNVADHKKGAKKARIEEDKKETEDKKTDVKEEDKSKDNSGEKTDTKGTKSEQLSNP

Regarding `Cc1cc(-c2ccc(F)cc2)n(Cc2ccc(C(=O)NO)cc2)n1`, the concentration for half-maximal inhibition (IC50) was 1970 nM on Histone deacetylase 2; > 5000 nM at Histone deacetylase 8; 1439 nM against Histone deacetylase; 2020 nM on Histone deacetylase 1; 1200 nM in experiment [1]; 20 nM in [4]. For the same compound, in the experiment on HepG2 [2], the RatioGI50 is 6. Further, the GI50 in the experiment on HepG2 [3] came to 3630 nM; in the experiment on A549 it was 33000 nM.

As to `Cc1ccc(-c2cc(C(F)(F)F)nn2CCc2ccc(C(=O)NO)cc2)cc1`, the IC50 at Histone deacetylase 2 is 635 nM; on Histone deacetylase 8, > 5000 nM; against Histone deacetylase it was 1460 nM; at Histone deacetylase 1 it was 1070 nM; in [1], 816 nM; in [4], 540 nM. Also, the GI50 in the experiment with HepG2 [3] was 24000 nM; with A549, 29300 nM.

Consider `O=C(CCNC(=O)c1cc(-c2ccc(F)cc2)[nH]n1)NO`, for which the IC50 (at Histone deacetylase 2; at Histone deacetylase 8; against Histone deacetylase; on Histone deacetylase 1; in [1]; in experiment [4]) was > 5000 nM throughout. For the same compound, the results for the GI50 in the experiment on HepG2 [3] and in the experiment with A549 were 76000 nM and 46900 nM, respectively.

In the case of `Cc1cc(-c2ccc3c(c2)OCO3)n(Cc2ccc(C(=O)NO)cc2)n1`, the IC50 at Histone deacetylase 2 was 135 nM; at Histone deacetylase 8, > 5000 nM; at Histone deacetylase, 16 nM; at Histone deacetylase 1, 430 nM; in experiment [1], 92 nM; in experiment [4], 36 nM. For the same compound, the GI50 with HepG2 [3] stood at 16500 nM; in the experiment with A549, 23200 nM.

As for `CCc1cc(-c2ccc(F)cc2)nn1Cc1ccc(C(=O)NO)cc1`, the IC50 is 391 nM at Histone deacetylase 2; > 5000 nM at Histone deacetylase 8; 165 nM on Histone deacetylase; 487 nM at Histone deacetylase 1; 228 nM in experiment [1]; 35 nM in experiment [4]. Moreover, the GI50 came to 16700 nM with HepG2 [3] and 19200 nM in the experiment on A549.

As to `Cc1ccc(-c2cc(C(F)(F)F)nn2Cc2ccc(C(=O)NO)cc2)cc1`, the IC50 is 1220 nM at Histone deacetylase 2; > 5000 nM at Histone deacetylase 8; 231 nM against Histone deacetylase; 925 nM on Histone deacetylase 1; 128 nM in experiment [1]; 27 nM in experiment [4]. The GI50 with HepG2 [3] is 7500 nM; with A549, 10600 nM.

Consider `O=C(NO)c1ccc(CNC(=O)c2cc(-c3ccc(F)cc3)[nH]n2)cc1`, for which the IC50 at Histone deacetylase 2 is 17 nM; at Histone deacetylase 8, > 5000 nM; against Histone deacetylase, 22 nM; on Histone deacetylase 1 it was 38 nM; in experiment [1], 9 nM; in [4], 1 nM. In addition, the GI50 turned out to be 38100 nM in the experiment with HepG2 [3] and 20200 nM in the experiment on A549.

(Values after ChEMBL document CHEMBL4219109, “Design, synthesis and biological evaluation of novel hydroxamic acid based histone deacetylase 6 selective inhibitors bearing phenylpyrazol scaffold as surface recognition motif” (Bioorg Med Chem, 2018).)
